Measurements published in PubChem BioAssay.
Calls of active or inactive are those of the source.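 The calls were made as follows, unless noted: active = inhibition at or above 50% at 10 µM; inactive = inhibition below 50%.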

What was measured:
[1] = inhibitors of TNFa-induced NFkB p65 translocation, primary screen, imaging, HUVEC, MLSMR starter and 10KST1 sets (AID 438;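 active = inhibition above 20% together with a positive visual image hit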;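 also: compound added about 3h40 before a 20 min TNFalpha stimulation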;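 as to inhibition: signal is the nuclear over cytoplasmic p65 intensity ratio per well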); settings: HUVEC TNFa-induced p65 nuclear translocation; cell count: measured here: nuclei count (cytotoxicity indicator), at 2.08 µM; inhibition: at 2 µM, stronger effect = higher value, 0% TNFa-plus-vehicle, 100% no-TNFa wells
[2] = reduction of polyQ htt aggregates in cells – imaging, exon1htt(103Q)mCFP cells, high-content imaging, primary screen (AID 483;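 active = visual image review flags a hit and inhibition of aggregation exceeds 20%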;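 also: compound exposure lasted 3 days before fixation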;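 as to nuclei count: percent of the per-plate median nuclei count of sample wells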); settings: exon1htt(103Q)mCFP cell line, aggregate imaging, at 2 µM; inhibition of aggregation: stronger effect = higher value; nuclei count: measured here: cell count, toxicity
[3] = endothelial E-selectin expression blockers – imaging, HUVEC, immunofluorescence, MLSMR starter and 10KST1 sets, primary screen (AID 487;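 active = visually confirmed hit in the image check and inhibition above 20%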;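 as to inhibition: signal is fraction of cell area covered by stained E-selectin grains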;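 as to nuclei count: 100% = median nuclei count of all wells on the same plate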); settings: HUVEC TNFalpha-induced E-selectin immunofluorescence imaging, at 2 µM; inhibition: stronger effect = higher value; nuclei count: measured here: cell number, toxicity
[4] = biological target: Voltage-gated potassium channel subunit beta-2 (Rattus norvegicus) (UniProt P62483); experiment: inhibitors of rat Kvbeta2 reductase activity – biochemical, NADPH fluorescence, primary screen (AID 622;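 active = fluorescence slope higher than the sample average by over 3 SD, cut at about -0.22 in these data, passing the limit was not always enough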;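 also: slope of raw intensity against log time taken from 70 to 1610 s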); settings: recombinant KvBeta, 4-cyanobenzaldehyde reduction, at 10 µM, stronger effect = higher value
Chain of Voltage-gated potassium channel subunit beta-2 (Rattus norvegicus) (P62483 whole entry, looked up): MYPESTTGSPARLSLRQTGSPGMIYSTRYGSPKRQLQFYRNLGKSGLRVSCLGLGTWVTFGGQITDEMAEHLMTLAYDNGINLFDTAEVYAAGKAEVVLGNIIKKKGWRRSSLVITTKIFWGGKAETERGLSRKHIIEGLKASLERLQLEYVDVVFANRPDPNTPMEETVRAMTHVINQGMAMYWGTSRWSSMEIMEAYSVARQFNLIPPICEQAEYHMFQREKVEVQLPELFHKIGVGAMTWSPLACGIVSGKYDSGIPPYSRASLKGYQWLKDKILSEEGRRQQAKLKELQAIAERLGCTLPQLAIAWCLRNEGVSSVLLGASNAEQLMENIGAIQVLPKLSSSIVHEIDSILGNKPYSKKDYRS

[5] = biological target: Voltage-gated potassium channel subunit beta-2 (Rattus norvegicus) (UniProt P62483); experiment: enhancers of rat Kvbeta2 NADPH turnover – biochemical, NADPH fluorescence, primary screen (AID 623;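 active = NADPH fluorescence slope more negative than the mean of all samples by about 3 SD, 99.7% confidence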;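 also: fluorescence intensity change per second fitted from 20 to 320 s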); settings: Recombinant KvBeta, NADPH fluorescence decrease slope, 10 min; at 10 µM; stronger effect = lower value
[6] = biological target: Muscarinic acetylcholine receptor M4 (Homo sapiens) (UniProt P08173); experiment: M4-linked GIRK flux change, two-sided – cell-based, HEK293 M4/GIRK, thallium flux, BTC-AM, M4 allosteric agonist project, primary screen (AID 625;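 active = fluorescence slope after compound addition differing from the mean of all tested samples at 99.7% confidence, mostly higher but some lower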;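 also: thallium influx through GIRK channels coupled to M4 in HEK293 cells with BTC-AM dye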); settings: at 10 µM, actives lie on both sides
Chain of Muscarinic acetylcholine receptor M4 (Homo sapiens) (P08173 whole entry, looked up): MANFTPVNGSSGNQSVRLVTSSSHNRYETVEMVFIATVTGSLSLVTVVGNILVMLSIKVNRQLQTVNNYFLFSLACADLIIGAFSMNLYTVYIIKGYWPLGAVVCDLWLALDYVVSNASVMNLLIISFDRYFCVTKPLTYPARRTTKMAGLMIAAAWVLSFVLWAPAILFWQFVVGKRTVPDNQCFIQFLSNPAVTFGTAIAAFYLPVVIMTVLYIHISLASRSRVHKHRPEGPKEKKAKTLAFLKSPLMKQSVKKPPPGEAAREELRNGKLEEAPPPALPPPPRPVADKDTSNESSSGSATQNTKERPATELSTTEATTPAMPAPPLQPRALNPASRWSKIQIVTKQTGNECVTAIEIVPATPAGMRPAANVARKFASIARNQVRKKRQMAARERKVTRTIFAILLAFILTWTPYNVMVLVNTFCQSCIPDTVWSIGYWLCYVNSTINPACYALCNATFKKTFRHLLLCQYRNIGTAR
Procedure, shortened: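 Material: M4/GIRK1/GIRK2 stable HEK293 cell line. Medium: pH 7.3 thallium assay buffer. Dosing: single compound concentration, 10 µM final. Schedule: 1 h dye loading, 2 min kinetic read. Measured by: kinetic fluorescence with BTC-AM dye. Read-out: post-addition slope, 15–24 s, of baseline-normalized fluorescence. Benchmarks: carbachol and DMSO controls.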

[7] = blockers of RIG-like receptor reporter activation – cell-based, Sendai virus stimulus, luciferase, 10K MLSCN set, TLR/RLR signaling modifier project, primary screen (AID 602276); settings: HEK293 RL24 IRF3 luciferase reporter, at 10 µM, stronger effect = higher value;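 also: firefly luciferase from ISG56 promoter only with Renilla not read in this screen; 0% = Sendai virus plus DMSO and 100% = medium plus DMSO without virus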
[8] = TLR3 IRF3 reporter activation blockers – cell-based, poly I:C stimulus, luciferase, 10K MLSCN set, primary screen (AID 602277;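 active = inhibition of the reporter signal at or above 50%; inactive = inhibition below 50%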); settings: HEK293-TLR3 RL24 IRF3 luciferase reporter, at 10 µM, stronger effect = higher value

SMILES | cell count [1] | inhibition [1] | inhibition of aggregation [2] | nuclei count [2] [%] | inhibition [3] | nuclei count [3] [%] | fluorescence slope [4] | NADPH fluorescence slope [5] | fluorescence slope [6] | inhibition [7] | inhibition [8]
CCNC(=O)Cn1cnc2c1c(=O)n(C)c(=O)n2C | 315 | -12.5% (inactive) | 4.3% (inactive) | 113 | 7.8% (inactive) | 106 | -0.617 (inactive) | 7.5e-06 (inactive) | 0.00466 (inactive) | 12.1% (inactive) | 14.3% (inactive)
Cc1ccc(S(=O)(=O)N(C)CC(=O)NC2CC(C)(C)NC(C)(C)C2)cc1 | 331 | -6.6% (inactive) | 6.2% (inactive) | 98.6 | 1.9% (inactive) | 89.8 | -0.555 (inactive) | -1.8e-05 (inactive) | 0.00697 (inactive) | 11.7% (inactive) | 22.6% (inactive)
O=C(Cn1ncc2ccccc21)N1CCN(c2cccc(C(F)(F)F)c2)CC1 | 659 | -5.8% (inactive) | 1.3% (inactive) | 114 | -16.1% (inactive) | 122 | -0.378 (inactive) | -2.5e-05 (inactive) | 0.00602 (inactive) | 12% (inactive) | 21.1% (inactive)
Cn1nnnc1SCC(=O)NCc1ccco1 | 467 | 4.6% (inactive) | -7.3% (inactive) | 133 | -60.2% (inactive) | 172 | -0.443 (inactive) | 0.000107 (inactive) | 0.00818 (inactive) | -10.5% (inactive) | -15.1% (inactive)
CN(CCCC(=O)Nc1ccncc1)S(=O)(=O)c1ccc(Cl)cc1 | 573 | -5.7% (inactive) | -13.4% (inactive) | 106 | -18.9% (inactive) | 127 | -0.584 (inactive) | 2.2e-07 (inactive) | 0.00791 (inactive) | -14.2% (inactive) | -29.3% (inactive)
O=C(O)C1CC(=O)N(c2ccc(OCc3c(F)cccc3Cl)cc2)C1 (stereo not drawn) | 571 | -18.3% (inactive) | -13% (inactive) | 100 | -18.6% (inactive) | 116 | -0.568 (inactive) | -2.6e-05 (inactive) | 0.0057 (inactive) | 4.5% (inactive) | 17.3% (inactive)
Cc1ccc(O)c(NC(=O)COc2cc(C)ccc2C)c1 | 431 | 11.4% (inactive) | 3% (inactive) | 106 | -71.5% (inactive) | 115 | -0.473 (inactive) | 4.1e-05 (inactive) | 0.00732 (inactive) | -3.99% (inactive) | -13.6% (inactive)
CCOC(=O)CSc1nc(C)c(C(=O)OCC)s1 | 392 | 4% (inactive) | -6.8% (inactive) | 106 | -18.1% (inactive) | 137 | -0.556 (inactive) | -1.9e-05 (inactive) | 0.00612 (inactive) | 7.74% (inactive) | 15.6% (inactive)
